Where a SMILES comes first, the peptide text is derived from it. Bridges are numbered along the chain shown (N, C = ends). [ ]: non-standard residue; d: D form. Oic = O=C(O)[C@@H]1C[C@@H]2CCCC[C@@H]2N1; Hyp = O=C(O)[C@@H]1C[C@@H](O)CN1; dTic = O=C(O)[C@H]1Cc2ccccc2CN1
What was measured:
B2 bradykinin receptor [1] = molecular target: T1, B2 bradykinin receptor (Cavia porcellus, UniProt O70526); assay: Binding affinity against [3H]bradykinin binding to bradykinin receptor B2 in guinea pig ileal membrane; type: cell membranes
T1 sequence (O70526 whole entry): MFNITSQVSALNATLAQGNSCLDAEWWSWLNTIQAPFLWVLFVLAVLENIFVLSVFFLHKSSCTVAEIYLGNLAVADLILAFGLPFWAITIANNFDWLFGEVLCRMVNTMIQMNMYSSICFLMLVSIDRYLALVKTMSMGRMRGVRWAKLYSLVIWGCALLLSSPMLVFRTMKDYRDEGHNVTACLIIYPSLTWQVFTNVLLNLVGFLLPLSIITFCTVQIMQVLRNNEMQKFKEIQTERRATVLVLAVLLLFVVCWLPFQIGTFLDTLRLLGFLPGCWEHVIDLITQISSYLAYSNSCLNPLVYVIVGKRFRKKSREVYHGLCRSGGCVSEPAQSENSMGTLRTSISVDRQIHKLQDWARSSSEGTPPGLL
Outline: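 Competition binding against [³H]bradykinin on guinea pig ileal membrane preparations, with affinity given as Ki following a previously described method. The ileum expresses only B2 receptors.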

B2 bradykinin receptor [2] = molecular target: T1, B2 bradykinin receptor; assay: Antagonism against bradykinin receptor B2 in guinea pig ileal tissue; type: functional; settings: read-out: pA2 (converted)
Outline: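 Functional antagonism recorded as pA2 in isolated guinea pig ileal tissue, a preparation that expresses only B2 receptors. The procedure follows conventional, previously reported methods.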

SMILES | Ki (B2 bradykinin receptor [1]) [nM] | Kb (B2 bradykinin receptor [2]) [nM]
CN(CC(=O)N(C)[C@@H](Cc1ccccc1)C(=O)N[C@@H](CO)C(=O)N1Cc2ccccc2C[C@@H]1C(=O)N1C2CCCCC2C[C@H]1C(=O)N[C@@H](CCCN=C(N)N)C(=O)O)C(=O)[C@@H]1C[C@H](O)CN1C(=O)[C@@H]1CCCN1C(=O)[C@H](CCCN=C(N)N)NC(=O)[C@H](N)CCCN=C(N)N (some centres not stated) | 1690 | 
N=C(N)NCCC[C@@H](N)C(=O)N[C@@H](CCCNC(=N)N)C(=O)N[C@H]1CSSC[C@@H](C(=O)N[C@@H](CO)C(=O)N2Cc3ccccc3C[C@@H]2C(=O)N2[C@H](C(=O)N[C@@H](CCCNC(=N)N)C(=O)O)C[C@@H]3CCCC[C@@H]32)NC(=O)CNC(=O)[C@@H]2CCCN2C1=O (H-[dR]RCPGCS[dTic][Oic]R-OH; disulfide 3-6) |  | 240
CN(C(=O)CNC(=O)[C@@H]1C[C@H](O)CN1C(=O)[C@@H]1CCCN1C(=O)[C@H](CCCN=C(N)N)NC(=O)[C@H](N)CCCN=C(N)N)[C@@H](Cc1ccccc1)C(=O)N[C@@H](CO)C(=O)N1Cc2ccccc2C[C@@H]1C(=O)N1C2CCCCC2C[C@H]1C(=O)N[C@@H](CCCN=C(N)N)C(=O)O (some centres not stated) | 26.5 | 2510
NC(N)=NCCC[C@@H](N)C(=O)N[C@@H](CCCN=C(N)N)C(=O)N[C@H]1CSSC[C@@H](C(=O)N2Cc3ccccc3C[C@@H]2C(=O)N2[C@H](C(=O)N[C@@H](CCCN=C(N)N)C(=O)O)C[C@@H]3CCCC[C@@H]32)NC(=O)[C@H](Cc2ccccc2)NC(=O)CNC(=O)[C@@H]2CCCN2C1=O (H-[dR]RCPGFC[dTic][Oic]R-OH; disulfide 3-7) |  | 501
NC(N)=NCCC[C@@H](N)C(=O)N[C@@H](CCCN=C(N)N)C(=O)N1CCC[C@H]1C(=O)N1C[C@H](O)C[C@H]1C(=O)NCC(=O)N[C@@H](Cc1ccccc1)C(=O)N[C@@H](CO)C(=O)N1Cc2ccccc2C[C@@H]1C(=O)N1[C@H](C(=O)N[C@@H](CCCN=C(N)N)C(=O)O)C[C@@H]2CCCC[C@@H]21 (H-[dR]RP[Hyp]GFS[dTic][Oic]R-OH) | 0.08 | 1.51
CC(NC(=O)[C@@H]1C[C@H](O)CN1C(=O)[C@@H]1CCCN1C(=O)[C@H](CCCN=C(N)N)NC(=O)[C@H](N)CCCN=C(N)N)C(=O)N[C@@](C)(Cc1ccccc1)C(=O)N[C@@H](CO)C(=O)N1Cc2ccccc2C[C@@H]1C(=O)N1C2CCCCC2C[C@H]1C(=O)N[C@@H](CCCN=C(N)N)C(=O)O (some centres not stated) | 3030 | 
C[C@@](Cc1ccccc1)(NC(=O)CNC(=O)[C@@H]1C[C@H](O)CN1C(=O)[C@@H]1CCCN1C(=O)[C@H](CCCN=C(N)N)NC(=O)[C@H](N)CCCN=C(N)N)C(=O)N[C@@H](CO)C(=O)N1Cc2ccccc2C[C@@H]1C(=O)N1C2CCCCC2C[C@H]1C(=O)N[C@@H](CCCN=C(N)N)C(=O)O (some centres not stated) | 0.54 | 12.6
CC(NC(=O)[C@@H]1C[C@H](O)CN1C(=O)[C@@H]1CCCN1C(=O)[C@H](CCCN=C(N)N)NC(=O)[C@H](N)CCCN=C(N)N)C(=O)N[C@@H](Cc1ccccc1)C(=O)N[C@@H](CO)C(=O)N1Cc2ccccc2C[C@@H]1C(=O)N1C2CCCCC2C[C@H]1C(=O)N[C@@H](CCCN=C(N)N)C(=O)O (some centres not stated) | 82.3 | 
CN(CC(=O)N[C@@H](Cc1ccccc1)C(=O)N[C@@H](CO)C(=O)N1Cc2ccccc2C[C@@H]1C(=O)N1C2CCCCC2C[C@H]1C(=O)N[C@@H](CCCN=C(N)N)C(=O)O)C(=O)[C@@H]1C[C@H](O)CN1C(=O)[C@@H]1CCCN1C(=O)[C@H](CCCN=C(N)N)NC(=O)[C@H](N)CCCN=C(N)N (some centres not stated) | 30.8 | 
